pKi: −log10 of the molar value. ≈ marks a conversion by molar mass, not a printed value.
Assays:
[1] = target: Sigma non-opioid intracellular receptor 1 (Cavia porcellus, UniProt Q60492); test: Displacement of [3H]-(+)pentazocine from sigma-1 receptor in guinea pig brain membranes after 120 mins by scintillation counting method; type: cell membranes, Membrane
[2] = target: Glutamate receptor ionotropic, NMDA 2B (Homo sapiens) (UniProt Q13224); test: Displacement of [3H]ifenprodil from GluN2B (unknown origin) expressed in mouse L(tk-) cell membranes co-expressing GluN1a at 1 uM incubated for 120 mins by scintillation counting method relative to control
[3] = target: T1, Sigma intracellular receptor 2 (Rattus norvegicus, UniProt Q5U3Y7); test: Displacement of [3H]-Di-o-tolylguanidine from sigma-2 receptor in rat liver membranes after 120 mins by scintillation counting method; type: cell membranes, Membrane
T1 sequence (Q5U3Y7 whole entry): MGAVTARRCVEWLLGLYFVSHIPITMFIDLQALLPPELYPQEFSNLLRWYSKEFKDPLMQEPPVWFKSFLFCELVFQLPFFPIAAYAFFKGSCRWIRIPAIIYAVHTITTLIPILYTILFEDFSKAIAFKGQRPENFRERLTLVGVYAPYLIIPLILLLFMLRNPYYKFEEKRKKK

[4] = Antioxidant activity assessed as ABTS radical scavenging activity incubated for 40 mins; type: functional
[5] = Antioxidant activity in pH 7.4 PBS assessed as H2O2 radical scavenging activity; type: functional
[6] = Cytotoxicity against human SH-SY5Y cells assessed as cell viability at 50 uM after 48 hrs by MTT assay relative to control; type: cell-based; conditions: read-out: Activity
Method in brief: (§1)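 Viability of human pancreatic carcinoma PANC1 and neuroblastoma SH-SY5Y cells, both chosen for high σ1R expression, measured by MTT assay across several test concentrations; viability expressed as percent.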

[7] = target: Glutamate receptor ionotropic, NMDA 2B (Homo sapiens, UniProt Q05586+Q13224); test: Displacement of [3H]ifenprodil from GluN2B (unknown origin) expressed in mouse L(tk-) cell membranes co-expressing GluN1a incubated for 120 mins by scintillation counting method
[8] = Cytotoxicity against human PANC1 cells assessed as cell viability at 50 uM after 48 hrs by MTT assay relative to control; type: cell-based; conditions: PANC-1 cells, read-out: Activity; method in brief: as §1
[9] = Cytotoxicity against human PANC1 cells assessed as cell viability at 100 uM after 48 hrs by MTT assay relative to control; type: cell-based; conditions: PANC-1 cells, read-out: Activity; method in brief: as §1
[10] = Cytotoxicity against human SH-SY5Y cells assessed as cell viability at 100 uM after 48 hrs by MTT assay relative to control; type: cell-based; conditions: read-out: Activity; method in brief: as §1
[11] = system: PANC-1; test: Cytotoxicity against human PANC1 cells at 12.5 to 100 uM after 48 hrs by MTT assay; type: cell-based; conditions: panc-1, 48 h; method in brief: as §1
[12] = system: SH-SY5Y; test: Cytotoxicity against human SH-SY5Y cells at 12.5 to 100 uM after 48 hrs by MTT assay; type: cell-based; method in brief: as §1
[13] = target: T2, Sigma intracellular receptor 2 (Rattus norvegicus) (UniProt Q5U3Y7); test: Displacement of [3H]-Di-o-tolylguanidine from sigma-2 receptor in rat liver membranes at 1 uM after 120 mins by scintillation counting method relative to control; type: cell membranes; conditions: Membrane
T2 sequence (whole entry): T1 sequence (Q5U3Y7 whole entry)

Glutamate receptor ionotropic, NMDA 2B (Homo sapiens), sequence (Q13224 27-1484 limits assumed): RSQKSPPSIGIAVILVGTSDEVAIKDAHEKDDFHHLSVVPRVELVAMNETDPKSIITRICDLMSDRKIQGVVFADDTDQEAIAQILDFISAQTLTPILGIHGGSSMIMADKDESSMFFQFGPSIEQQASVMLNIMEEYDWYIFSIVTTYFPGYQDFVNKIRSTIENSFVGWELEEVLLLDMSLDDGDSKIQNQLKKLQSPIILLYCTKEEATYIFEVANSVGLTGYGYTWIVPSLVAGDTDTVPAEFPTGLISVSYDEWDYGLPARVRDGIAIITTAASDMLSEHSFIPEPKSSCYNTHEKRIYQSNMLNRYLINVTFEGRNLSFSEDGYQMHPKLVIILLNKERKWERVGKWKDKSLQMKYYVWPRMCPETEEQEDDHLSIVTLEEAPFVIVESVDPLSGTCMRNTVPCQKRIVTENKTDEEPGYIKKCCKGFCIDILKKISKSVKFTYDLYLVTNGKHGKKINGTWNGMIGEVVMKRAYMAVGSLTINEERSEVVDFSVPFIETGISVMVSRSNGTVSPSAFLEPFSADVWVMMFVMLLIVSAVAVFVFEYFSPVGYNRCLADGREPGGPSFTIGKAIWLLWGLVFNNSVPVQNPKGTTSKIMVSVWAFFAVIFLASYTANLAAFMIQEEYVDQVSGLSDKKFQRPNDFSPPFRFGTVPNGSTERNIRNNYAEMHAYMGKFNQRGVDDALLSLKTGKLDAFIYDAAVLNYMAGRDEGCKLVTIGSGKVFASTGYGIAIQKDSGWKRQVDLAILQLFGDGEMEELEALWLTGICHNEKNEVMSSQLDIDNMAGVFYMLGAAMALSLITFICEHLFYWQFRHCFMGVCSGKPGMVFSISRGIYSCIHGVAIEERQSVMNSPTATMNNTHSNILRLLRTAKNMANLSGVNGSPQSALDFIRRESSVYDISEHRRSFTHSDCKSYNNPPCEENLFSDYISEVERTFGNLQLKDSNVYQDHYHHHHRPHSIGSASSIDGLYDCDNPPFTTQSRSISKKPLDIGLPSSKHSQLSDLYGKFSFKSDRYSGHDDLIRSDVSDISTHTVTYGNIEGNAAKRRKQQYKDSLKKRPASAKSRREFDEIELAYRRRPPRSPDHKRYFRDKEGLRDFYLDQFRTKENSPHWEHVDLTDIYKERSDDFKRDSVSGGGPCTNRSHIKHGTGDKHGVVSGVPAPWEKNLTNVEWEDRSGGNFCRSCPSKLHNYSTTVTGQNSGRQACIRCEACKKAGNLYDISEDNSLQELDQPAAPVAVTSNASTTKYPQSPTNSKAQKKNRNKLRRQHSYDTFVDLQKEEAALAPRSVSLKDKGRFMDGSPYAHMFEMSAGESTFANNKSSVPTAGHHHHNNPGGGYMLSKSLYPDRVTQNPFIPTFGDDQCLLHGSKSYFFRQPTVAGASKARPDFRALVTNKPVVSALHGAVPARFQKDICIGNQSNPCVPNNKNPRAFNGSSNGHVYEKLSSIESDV
Sigma non-opioid intracellular receptor 1, sequence (Q60492 whole entry): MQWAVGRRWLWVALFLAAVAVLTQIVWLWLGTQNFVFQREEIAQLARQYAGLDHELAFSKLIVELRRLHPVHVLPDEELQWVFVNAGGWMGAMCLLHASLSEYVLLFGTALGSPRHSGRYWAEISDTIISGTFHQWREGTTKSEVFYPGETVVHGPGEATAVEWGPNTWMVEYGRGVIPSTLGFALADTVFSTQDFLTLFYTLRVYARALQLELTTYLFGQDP
Glutamate receptor ionotropic, NMDA 2B, sequence (Q13224 whole entry, one chain of several): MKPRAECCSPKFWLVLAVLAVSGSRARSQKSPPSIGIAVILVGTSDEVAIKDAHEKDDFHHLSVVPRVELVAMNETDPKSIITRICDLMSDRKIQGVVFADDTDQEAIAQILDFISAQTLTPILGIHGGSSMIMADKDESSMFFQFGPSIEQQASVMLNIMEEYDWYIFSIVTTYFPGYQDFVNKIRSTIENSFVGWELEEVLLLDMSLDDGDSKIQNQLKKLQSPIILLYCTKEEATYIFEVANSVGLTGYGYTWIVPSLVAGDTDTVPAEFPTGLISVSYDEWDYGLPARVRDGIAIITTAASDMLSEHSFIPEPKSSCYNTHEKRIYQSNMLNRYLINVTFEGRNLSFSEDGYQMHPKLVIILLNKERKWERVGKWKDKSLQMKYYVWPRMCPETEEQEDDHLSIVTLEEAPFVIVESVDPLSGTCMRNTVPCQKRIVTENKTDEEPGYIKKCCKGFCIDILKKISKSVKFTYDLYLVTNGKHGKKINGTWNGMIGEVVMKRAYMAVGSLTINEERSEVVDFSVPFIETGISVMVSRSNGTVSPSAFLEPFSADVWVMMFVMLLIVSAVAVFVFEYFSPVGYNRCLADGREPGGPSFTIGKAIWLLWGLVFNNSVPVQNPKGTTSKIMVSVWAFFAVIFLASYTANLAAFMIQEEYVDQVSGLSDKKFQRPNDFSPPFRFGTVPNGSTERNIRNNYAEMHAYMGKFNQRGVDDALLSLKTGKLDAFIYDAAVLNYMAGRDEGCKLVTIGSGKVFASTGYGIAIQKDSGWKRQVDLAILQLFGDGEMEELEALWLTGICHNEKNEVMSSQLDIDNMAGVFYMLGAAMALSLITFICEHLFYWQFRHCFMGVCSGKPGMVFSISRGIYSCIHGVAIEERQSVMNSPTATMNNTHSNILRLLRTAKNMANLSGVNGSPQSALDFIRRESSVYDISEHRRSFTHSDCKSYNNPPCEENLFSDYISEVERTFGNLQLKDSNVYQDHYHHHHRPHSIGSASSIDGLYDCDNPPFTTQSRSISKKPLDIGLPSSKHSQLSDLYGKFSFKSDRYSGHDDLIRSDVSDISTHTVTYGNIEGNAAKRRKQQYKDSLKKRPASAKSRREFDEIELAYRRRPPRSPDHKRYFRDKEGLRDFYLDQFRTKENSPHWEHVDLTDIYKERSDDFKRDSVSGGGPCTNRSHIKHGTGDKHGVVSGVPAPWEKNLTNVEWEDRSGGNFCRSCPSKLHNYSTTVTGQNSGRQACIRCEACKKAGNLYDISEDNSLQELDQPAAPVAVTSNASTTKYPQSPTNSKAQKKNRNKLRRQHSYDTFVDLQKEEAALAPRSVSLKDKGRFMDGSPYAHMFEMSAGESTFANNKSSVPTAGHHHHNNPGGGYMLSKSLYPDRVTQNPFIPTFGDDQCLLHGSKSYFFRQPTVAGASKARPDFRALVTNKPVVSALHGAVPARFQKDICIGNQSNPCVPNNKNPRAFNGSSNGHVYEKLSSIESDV

SMILES | pKi [1] | inhibition [2] | pKi [3] | IC50 [4] | IC50 [5] | pKi [7] | also measured
Cc1ccc(CN2CCCN(C(=O)c3cccs3)CC2)c(C)c1 | 6.47 | 3% | 5.74 |  |  |  | 
Cc1c(C)c2c(c(C)c1O)CCC(C)(C(=O)O)O2 (stereo unspecified) [TROLOX] |  |  |  | 18.73 µg/mL (≈ 74.8 µM) | 20.38 µg/mL (≈ 81.4 µM) |  | 
O=C(c1cc2ccccc2o1)N1CCCN(Cc2ccccc2)CC1 | 8.10 |  | 7.33 | 12.71 µg/mL (≈ 38 µM) | 15.89 µg/mL (≈ 47.5 µM) | 5.80 | viability at 48 h, 50 µM [6]: 127%; viability at 48 h, 50 µM [8]: 196%; viability at 48 h, 100 µM [9]: 127%; viability at 48 h, 100 µM [10]: 98%
O=C(c1ccncc1)N1CCCN(Cc2ccccc2)CC1 | 6.57 | 0% | 6.31 |  |  |  | 
Cc1ccc(CN2CCCN(C(=O)c3ccccc3)CC2)c(C)c1 | 6.07 |  | 5.41 |  |  | 6.53 | 
Cc1ccc(CN2CCCN(C(=O)c3cc4ccccc4o3)CC2)c(C)c1 | 7.70 |  | 7.55 | 10.05 µg/mL (≈ 27.7 µM) | 18.56 µg/mL (≈ 51.2 µM) | 7.23 | Activity [11]: Non-Toxic; Activity [12]: Non-Toxic
O=C(c1ccccc1)N1CCCN(Cc2ccccc2)CC1 | 6.94 | 0% |  |  |  |  | inhibition [13]: 0%
O=C(c1ccco1)N1CCCN(Cc2ccccc2)CC1 | 6.48 | 1% | 6.25 |  |  |  | 
O=C1O[C@H]([C@@H](O)CO)C(O)=C1O [ASCORBIC ACID] |  |  |  | 12.75 µg/mL (≈ 72.4 µM) | 19.27 µg/mL (≈ 109 µM) |  | 
O=C(c1ccc2ccccc2n1)N1CCCN(Cc2ccccc2)CC1 | 7.72 |  | 7.33 | 14.26 µg/mL (≈ 41.3 µM) | 20.35 µg/mL (≈ 58.9 µM) | 5.82 | 
O=C(c1cccs1)N1CCCN(Cc2ccccc2)CC1 | 6.83 | 0% | 6.53 |  |  |  | 
Cc1ccc(CN2CCCN(C(=O)c3cccc4ccccc34)CC2)c(C)c1 | 7.15 |  | 6.99 |  |  | 7.10 | 
Cc1ccc(CN2CCCN(C(=O)c3ccc4ccccc4n3)CC2)c(C)c1 | 7.54 |  | 7.46 | 9.43 µg/mL (≈ 25.2 µM) | 17.44 µg/mL (≈ 46.7 µM) | 6.97 | viability at 48 h, 100 µM [9]: 51%
O=C(c1cccc2ccccc12)N1CCCN(Cc2ccccc2)CC1 | 7.39 | 9% | 6.73 |  |  |  | 
Cc1ccc(CN2CCCN(C(=O)c3ccco3)CC2)c(C)c1 | 6.16 | 0% | 5.41 |  |  |  | 
Cc1ccc(CN2CCCN(C(=O)c3ccncc3)CC2)c(C)c1 | 6.60 |  | 5.70 |  |  | 6.94 | 

— ChEMBL document CHEMBL4613279, “Synthesis, Cytotoxicity Evaluation, and Computational Insights of Novel 1,4-Diazepane-Based Sigma Ligands” (ACS Med Chem Lett, 2020)
